Data on eleven compounds can be found in ChEMBL document CHEMBL1150391, “Pyridinium cationic-dimer antimalarials, unlike chloroquine, act selectively between the schizont stage and the ring stage of Plasmodium falciparum” (Bioorg Med Chem, 2008).

Structures are written as SMILES. The source made the active and inactive calls. The rule behind the calls is not given here.

Assay [1] deals with Plasmodium falciparum. In words: Antimalarial activity as reduced parasitaemia after 72 hrs against chloroquine-sensitive Plasmodium falciparum FCR3 in human erythrocytes by Diff-Quick stain. It is filed as functional, organism-based. The conditions noted are these: FCR3, 72 h. In outline:
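FCR-3 grown in type A human RBCs (5% hematocrit stock culture) in RPMI 1640 with HEPES, NaHCO3, gentamicin and 10% heat-inactivated type A human serum. Assay: 0.3% parasitemia, 3% final hematocrit, DMSO compound dilutions; 72 h, 37 °C, 5% CO2/5% O2/90% N2. Parasitemia read from Diff-Quik thin films. Duplicate wells, mean of three experiments; IC50 taken from the growth-inhibition curve.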

Another assay has as its system FM3A. The assay is described as follows: Cytotoxicity against mouse FM3A cells assessed as inhibition of increase in cell density after 48 hrs. It counts as cell-based. In outline:
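Mouse mammary tumor FM3A (subclone F28-7) cells kept in suspension in ES medium with 2% heat-inactivated FBS, seeded at 5 × 10⁴ cells/mL, compounds added in DMSO. 48 h, 37 °C, 5% CO2; cells counted microscopically. Duplicate wells, mean of three experiments; IC50 is the concentration giving 50% inhibition of cell-density increase versus control.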

Assay [2] relates to Plasmodium falciparum. The assay is described as follows: Antimalarial activity as synchronized ring-stage of chloroquine-sensitive Plasmodium falciparum FCR3 infected human erythrocytes at 5 uL by Diff-Quick stain. It is filed as functional, organism-based. In outline: (§1)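 Cultures synchronized twice with 5% D-sorbitol 40 h apart (>80% rings); stage checked microscopically before dosing. Compound added at ring, middle trophozoite, late trophozoite or schizont stage; 5% erythrocytes, about 1.0% parasitemia, compound in 0.1% DMSO at 100 times the IC50. 48 h, 37 °C; medium and compound renewed at 24 h. Infection ratio counted per at least 2000 erythrocytes in Diff-Quik films every 6 h; duplicate, versus compound-free control.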

The test system of assay [3] is Plasmodium falciparum. In words: Antimalarial activity as synchronized late trophozoites of chloroquine-sensitive Plasmodium falciparum FCR3 in human erythrocytes at 5 uL by Diff-Quick stain. It counts as functional, organism-based. In outline:
as §1

Assay [4] concerns Plasmodium falciparum. In words: Antimalarial activity as synchronized schizonts of chloroquine-sensitive Plasmodium falciparum FCR3 in human erythrocytes at 5 uL by Diff-Quick stain. It counts as functional, organism-based. The essentials: as §1
Assay [5] deals with Plasmodium falciparum. The assay is described as follows: Antimalarial activity as synchronized middle trophozoites of chloroquine-sensitive Plasmodium falciparum FCR3 in human erythrocytes at 5 uL by Diff-Quick stain. It counts as functional, organism-based. In outline:
as §1

For `O=C(Nc1ccc(Br)cc1)c1cc[n+](CCCCCCCCCC[n+]2ccc(C(=O)Nc3ccc(Br)cc3)cc2)cc1`, the EC50 (in general, the concentration needed to bring the measured effect to its halfway point) with Plasmodium falciparum [1] stood at 15 nM; with FM3A, 1390 nM.

For the compound `O=C(Nc1ccc(I)cc1)c1cc[n+](CCCCCCCCCC[n+]2ccc(C(=O)Nc3ccc(I)cc3)cc2)cc1`, the EC50 was determined as 12 nM in the assay with Plasmodium falciparum [1] and 1420 nM in the assay on FM3A.

As for `CCCCNC(=O)c1cc[n+](CCCCCCCCCCCC[n+]2ccc(C(=O)NCCCC)cc2)cc1`, the concentration for a half-maximal effect (EC50) was found to be 100 nM with Plasmodium falciparum [1] and 52900 nM in the assay with FM3A.

Regarding `O=C(Nc1ccc(F)cc1)c1cc[n+](CCCCCCCCCC[n+]2ccc(C(=O)Nc3ccc(F)cc3)cc2)cc1`, the EC50 was found to be 21 nM in the assay on Plasmodium falciparum [1] and 27800 nM in the assay on FM3A.

As for `O=C(Nc1ccccc1)c1cc[n+](CCCCCCCCCC[n+]2ccc(C(=O)Nc3ccccc3)cc2)cc1`, the values for the EC50 with Plasmodium falciparum [1] and in the assay on FM3A were 29 nM and 42800 nM, respectively. Besides, the result with Plasmodium falciparum [2], with Plasmodium falciparum [3] and in the assay on Plasmodium falciparum [5] was inactive. Further, in the assay on Plasmodium falciparum [4], the outcome was Active.

Regarding `CCCCCCNC(=O)c1cc[n+](CCCCCCCCCC[n+]2ccc(C(=O)NCCCCCC)cc2)cc1`, the EC50 with Plasmodium falciparum [1] was determined as 5 nM; with FM3A it was 10500 nM. Also, the result in the assay on Plasmodium falciparum [2], with Plasmodium falciparum [3] and in the assay with Plasmodium falciparum [5] was inactive. Further, the result with Plasmodium falciparum [4] was Active.

Turning to `Cc1ccc(NC(=O)c2cc[n+](CCCCCCCCCC[n+]3ccc(C(=O)Nc4ccc(C)cc4)cc3)cc2)cc1`, the 50% effective concentration (EC50) was determined as 39 nM in the assay on Plasmodium falciparum [1] and 25600 nM in the assay on FM3A.

As to `O=C(Nc1ccc([N+](=O)[O-])cc1)c1cc[n+](CCCCCCCCCC[n+]2ccc(C(=O)Nc3ccc([N+](=O)[O-])cc3)cc2)cc1`, the figures for the EC50 with Plasmodium falciparum [1] and in the assay on FM3A were 74 nM and 5990 nM, respectively.

As to `O=C(Nc1ccc(Cl)cc1)c1cc[n+](CCCCCCCCCC[n+]2ccc(C(=O)Nc3ccc(Cl)cc3)cc2)cc1`, the EC50 was found to be 8 nM in the assay with Plasmodium falciparum [1] and 1890 nM in the assay with FM3A.

In the case of `N#Cc1ccc(NC(=O)c2cc[n+](CCCCCCCCCC[n+]3ccc(C(=O)Nc4ccc(C#N)cc4)cc3)cc2)cc1`, the figures for the EC50 with Plasmodium falciparum [1] and with FM3A were 35 nM and 42400 nM, respectively.

With `O=C(Nc1ccc(C(F)(F)F)cc1)c1cc[n+](CCCCCCCCCC[n+]2ccc(C(=O)Nc3ccc(C(F)(F)F)cc3)cc2)cc1`, the EC50 in the assay with Plasmodium falciparum [1] is 33 nM; in the assay with FM3A, 5180 nM.
